GSTO1 inh – inhibitors of recombinant GSTO1, primary screen, counter-screen for RBBP9 inhibitor project, biochemical, fluorescence polarization; Glutathione S-transferase omega-1 (Homo sapiens), P78417; activity-based probe fluorescence polarization; inhibition, % at 5.96 µM; actives 1.1% (n = 300,000);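 active = inhibition above the campaign mean inhibition plus 3 SD, cut at about 35% in these data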
Target sequence (P78417 whole entry, looked up): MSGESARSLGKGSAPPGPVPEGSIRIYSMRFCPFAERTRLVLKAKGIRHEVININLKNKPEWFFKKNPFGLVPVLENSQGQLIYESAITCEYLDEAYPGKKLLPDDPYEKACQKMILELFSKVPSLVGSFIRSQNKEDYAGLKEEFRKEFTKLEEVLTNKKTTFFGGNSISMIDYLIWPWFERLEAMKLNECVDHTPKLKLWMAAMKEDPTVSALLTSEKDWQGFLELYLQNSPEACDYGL
HKDC1 inhibitor – HKDC1 hexokinase inhibitors, primary screen, biochemical, fluorescence, uHTS | Q2TB90 | recombinant HKDC1, G6PDH/diaphorase resazurin coupled fluorescence | inhibition, % at 20 µM | actives 0.16% (n = 340,000) | AID 493160, 2011;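 active = inhibition above about 35% when tested at 20 µM, limit read from the data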
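Assay system – recombinant HKDC1 (HK5) hexokinase enzyme, produced in-house · Input – HKDC1 at 5 µg/mL · Reagent – glucose plus 1 mM ATP as hexokinase substrates · Timing – 90 min reaction incubation at room temperature, dark · Measured by – G6PDH/diaphorase-coupled fluorescence, 1 mM NADP, 100 µM resazurin, 525/613 nm · Benchmarks – DMSO-enzyme wells negative, buffer-substituted wells positive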
UCH37 DUB inh – inhibitors of human UCH37 deubiquitinase, primary screen, biochemical, Ub-AMC cleavage, fluorescence; Ubiquitin carboxyl-terminal hydrolase isozyme L5 (Homo sapiens), Q9Y5K5; purified proteasome/UCH37; inhibition, % (test concentration not listed); actives 0.33% (n = 330,000); AID 588478, 2011;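 active = mean inhibition over replicate wells above about 20%, limit read from the data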
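assay system = human UCH37 enzyme supplied as purified proteasome complex | amount = proteasome at 0.15 nM in the dispensed enzyme solution | schedule = 30 min compound-proteasome preincubation then 25 min substrate reaction, room temperature | measured by = fluorescence, ex 355 nm, em 460 nm | benchmarks = no-proteasome wells (full inhibition) and compound-free wells (no inhibition)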
CTSL1 counter – Fasciola hepatica cathepsin L1 inhibitors, primary screen, counter-screen for PFM18AAP inhibitor project, biochemical, QFRET, fluorogenic peptide substrate. AID 1906, 2009. inhibition, % at 5.96 µM. actives 0.49% (n = 300,000). recombinant F. hepatica cathepsin L1, Z-Leu-Arg-MCA fluorescence;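 active = inhibition above the mean of all tested compounds plus 3 SD, set per screening campaign, cut at about 17% in these data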
PAD4 FP inh – human PAD4 inhibitors, primary screen, biochemical, fluorescence polarization, 1536-well format; Protein-arginine deiminase type-4 (Homo sapiens), Q9UM07; recombinant PAD4, RCA probe fluorescence polarization; inhibition, % at 6.36 µM; actives 0.41% (n = 330,000);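 active = percent inhibition above a cutoff equal to the mean of all tested compounds plus 3 SD, cut at about 15% in these data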
TDP2 inh – human TDP2 enzyme inhibitors, primary screen, biochemical, epi absorbance, recombinant enzyme; T5PNP hydrolysis, p-nitrophenol absorbance 415 nm; inhibition, % at 12.8 µM; actives 0.34% (n = 370,000);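 active = inhibition above the mean of all tested compounds plus 3 SD, set per campaign, cut at about 25% in these data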
Target sequence (O95551 whole entry, looked up): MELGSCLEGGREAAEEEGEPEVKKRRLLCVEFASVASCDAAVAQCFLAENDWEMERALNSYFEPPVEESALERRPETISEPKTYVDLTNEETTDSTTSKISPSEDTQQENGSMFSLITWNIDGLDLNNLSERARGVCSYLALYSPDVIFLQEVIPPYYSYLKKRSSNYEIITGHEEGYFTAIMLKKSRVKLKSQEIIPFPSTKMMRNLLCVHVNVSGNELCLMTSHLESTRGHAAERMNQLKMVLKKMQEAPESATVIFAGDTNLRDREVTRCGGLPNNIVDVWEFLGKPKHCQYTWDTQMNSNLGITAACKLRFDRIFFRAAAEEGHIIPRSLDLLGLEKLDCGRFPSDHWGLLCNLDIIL
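Assay system: recombinant human TDP2 / Reagent: T5PNP substrate at 5 mM, a TopII-DNA adduct mimic / Measured by: epi absorbance from released p-nitrophenol / Evaluation: % inhibition relative to enzyme-containing and enzyme-free wells / Control set: enzyme-free and DMSO wells / Replicates: each compound tested once, singlicate / Schedule: enzyme reaction with compound for 2 h at 37 °C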
GSTO1 inh conf – GSTO1 inhibitor hit confirmation, counter-screen for RBBP9 inhibitor project, biochemical, fluorescence polarization, triplicate; actives 54% (n = 2,400); shares compounds with GSTO1 inh; AID 2176, 2009; recombinant GSTO1, probe fluorescence polarization; inhibition, % at 5.96 µM;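 active = inhibition above the primary screen's cutoff, its mean inhibition plus 3 SD, cut at about 35% in these data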;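 also: loss of polarization as inhibitors block binding of rhodamine sulfonate ester activity probe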
PAD4 confirm – human PAD4 inhibitors, confirmation, biochemical, fluorescence polarization. shares compounds with PAD4 FP inh. recombinant PAD4, RCA probe fluorescence polarization. inhibition, % at 6.36 µM. actives 28% (n = 1,200);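 active = mean inhibition across replicates above the hit cutoff set by the earlier primary screen, cut at about 15% in these data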;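 also: inhibitors block active-site labeling by the probe so polarization falls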
HKDC1 act conf – HKDC1 hexokinase activators, confirmation, biochemical, single concentration; shares compounds with HKDC1 inhibitor; recombinant HKDC1, G6PDH/diaphorase resazurin fluorescence; stronger effect = lower value; inhibition, % at 20 µM; actives 14% (n = 740); AID 504708, 2011;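 active = inhibition at or below a set negative limit, negative inhibition meaning the enzyme was activated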
UCH37 reconfirm – retest of human UCH37 deubiquitinase inhibitors, confirmation, biochemical, Ub-AMC cleavage rate, fluorescence; shares compounds with UCH37 DUB inh; Proteasome-bound UCH37; inhibition, % at 20 µM; actives 27% (n = 480); AID 624100, 2012;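 active = average inhibition over replicates above about 50%, so the earlier screening hit is confirmed, limit read from the data; inactive = the rest, counted as false positives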;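 also: based on cleavage rate fitted by regression over a 30 min kinetic read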
TDP2 confirm – human TDP2 enzyme inhibitors, retest, confirmation, biochemical, epi absorbance, recombinant enzyme. shares compounds with TDP2 inh. absorbance read-out. inhibition, % at 12.8 µM. actives 22% (n = 1,100); in the data active = inhibition above about 25%
Hits are given with their value; i = inactive; nt = not tested or not shown. Most compounds without a hit are left out; they make up all but 1.6% or so of the library.

SMILES | GSTO1 inh | HKDC1 inhibitor | UCH37 DUB inh | CTSL1 counter | PAD4 FP inh | TDP2 inh | GSTO1 inh conf | PAD4 confirm | TDP2 confirm | others
Cc1ccc(NC2=C(NCCO)C(=O)c3ccccc3C2=O)cc1 | 49 | i | 26 | i | 40 | 44 | nt | i | 39 | UCH37 reconfirm=i
CCN(CCO)c1ccc(NC(=S)Nc2cccc(S(=O)(=O)N(C)C)c2)cc1 | i | i | i | i | 40 | 36 | nt | i | i
CC(C)=CCC1=C(OCC(=O)O)C(=O)c2ccccc2C1=O | 89 | i | 81 | 45 | 28 | 47 | 85 | i | 67 | UCH37 reconfirm=i
CN(C)c1ccc(/C=C(\C#N)C(=O)NCc2ccco2)cc1 | i | nt | i | i | i | nt | nt | nt | nt
O=C(NCc1cccnc1)NC(C(F)(F)F)C(F)(F)F | i | i | i | i | i | i | nt | nt | nt
CCc1ccc(S(=O)(=O)Nc2cc(SCC(=O)O)c(O)c3ccccc23)cc1 | 84 | 54 | i | i | 26 | 51 | nt | i | 35 | HKDC1 act conf=i
CC1=NN(c2ccc(F)cc2)C(=O)C1C(c1cccc(O)c1)c1c(C)[nH]n(-c2ccc(F)cc2)c1=O (centres undefined) | 58 | i | i | i | 69 | 89 | 36 | i | 48
CC(NC(=O)C(=O)N1CCOCC1)C(c1cccs1)N1CCN(c2ccccc2F)CC1 (centres undefined) | i | i | i | i | i | i | nt | nt | nt
ON=Cc1ccnc(SCc2ccccc2)n1 | nt | nt | i | nt | nt | nt | nt | nt | nt
Cc1sc(-c2ccccn2)nc1OC(=O)c1ccc(Cl)c(Cl)c1 | i | i | i | i | i | i | nt | nt | nt
Cc1cc(C)nc(Sc2ccc(C=O)cc2[N+](=O)[O-])n1 | i | i | i | i | i | i | nt | nt | nt
O=S(=O)(Nc1ccc(O)c2ccccc12)c1ccc(F)cc1 | 64 | 43 | i | i | i | 47 | i | nt | i | HKDC1 act conf=i
CC(=NNc1ncc(Br)cn1)c1cccc([N+](=O)[O-])c1 | nt | nt | i | nt | nt | nt | nt | nt | nt
CCc1ccc(S(=O)(=O)Nc2ccc(O)c3ccccc23)cc1 | 53 | 44 | nt | i | i | 54 | i | nt | i | HKDC1 act conf=i
COc1ccc(C2/C(=C(/O)c3cnn(-c4ccccc4)c3C)C(=O)C(=O)N2CCN(C)C)cc1OC (centres undefined) | nt | i | i | nt | nt | i | nt | nt | nt
O=c1[nH]c(Nc2ccccc2Cl)cc2ccccc12 | 40 | i | i | i | 28 | 71 | i | i | 43
CC(=NNC(=O)COc1ccc([N+](=O)[O-])cc1)C(C)(C)C | nt | nt | i | nt | nt | nt | nt | nt | nt
COc1cc(C=Nn2c(-c3ccccc3)n[nH]c2=S)cc(OC)c1O | nt | nt | i | nt | nt | nt | nt | nt | nt
O=C(NN=C1CC2CC=CC12)c1ccc(COc2ccccc2)cc1 (centres undefined) | nt | nt | i | nt | nt | nt | nt | nt | nt
COC(=O)c1c(Cl)c2n3ccccc3c(C)c(-c3ccccc3)c-2c1C(=O)OC | i | i | i | i | 16 | 32 | nt | i | i
CCc1cc[n+](C2=C([O-])c3ccccc3C(=O)/C2=N\S(=O)(=O)c2cccs2)cc1 | 83 | i | 57 | 20 | i | 41 | 82 | nt | 40 | UCH37 reconfirm=62
C[n+]1cccc2c(Br)ccc([O-])c21 | 41 | i | i | i | i | 71 | i | nt | 37
N=C(N)SCP(=O)(c1ccccc1)c1ccccc1 | i | i | i | i | 17 | i | nt | 15 | nt
O=c1cc(-c2cccc([N+](=O)[O-])c2)[nH][nH]1 | 38 | i | i | i | 52 | 71 | i | i | i
O=C(O)c1cccc(NC2=C(N3CCOCC3)C(=O)c3ccccc3C2=O)c1 | 47 | i | 28 | 50 | i | 37 | i | nt | 51 | UCH37 reconfirm=i
SMILES | GSTO1 inh | HKDC1 inhibitor | UCH37 DUB inh | CTSL1 counter | PAD4 FP inh | TDP2 inh | GSTO1 inh conf | PAD4 confirm | TDP2 confirm | others
Cc1cccc(C)c1-n1c(C)cc(C=NNC(=O)CC(=O)NC2CCCCC2)c1C | nt | nt | i | nt | nt | nt | nt | nt | nt
COc1ccc(-n2c(=C(C#N)C(=O)NCCN3CCOCC3)sc(=Cc3cccs3)c2=O)cc1 | nt | nt | i | nt | nt | nt | nt | nt | nt
O=C1C=C(N2CCOCC2)c2ccccc2C1=O | 90 | 77 | 97 | 112 | 60 | 65 | 99 | 66 | 86 | HKDC1 act conf=i;UCH37 reconfirm=130
Cc1ccsc1C=NNC(=O)c1ccc(-n2cccc2)cc1 | nt | nt | i | nt | nt | nt | nt | nt | nt
CC(=NNC(=S)NC(C)C)c1ccc2c(c1)OCCO2 | nt | nt | i | nt | nt | nt | nt | nt | nt
Cc1nnc(N/N=C/c2ccc(-c3ccccc3F)o2)n1N | i | i | nt | i | 25 | 59 | nt | i | i
O=c1[nH]c(Nc2ccc(F)cc2)cc2ccccc12 | 67 | i | i | 58 | 43 | 77 | 44 | 17 | 65
COc1cc(OC)c(OC)cc1C=NNC(=O)c1cccc(S(=O)(=O)N2CCOCC2)c1 | nt | nt | i | nt | nt | nt | nt | nt | nt
CCOC(=O)C1(C)C=C(Nc2ccc(O)cc2)C(=O)N1c1ccc(O)cc1 (centres undefined) | 89 | i | i | i | 85 | 28 | nt | i | i
CS(=O)(=O)NC1c2cccc3cccc(c23)C1Sc1nncn1N=Cc1ccco1 (centres undefined) | nt | nt | i | nt | nt | nt | nt | nt | nt
O=c1c2ccccc2nc(/C=C/c2cccnc2)n1CCc1ccccc1 | i | i | nt | i | i | i | nt | nt | nt | HKDC1 act conf=i
COC(=O)NN=C(C)c1ccco1 | nt | nt | i | nt | nt | nt | nt | nt | nt
CC(=NNc1ccccc1)C(=NO)C(=O)Nc1ccccc1 | nt | nt | i | nt | nt | nt | nt | nt | nt
Nc1ncnc2oc(-c3ccco3)c(-c3ccco3)c12 | 56 | i | i | i | i | 27 | i | nt | i
Cn1c(=O)c2c(nc(OCc3ccccc3)n2C)n(C)c1=O | i | i | i | i | i | i | nt | nt | nt
